Measured values from different studies.
Compare with care: the assays were run in different laboratories.
FGFR3 G697C: Fibroblast growth factor receptor 3 (FGFR3, Homo sapiens, UniProt P22607, G697C)
FGFR3: Fibroblast growth factor receptor 3 (FGFR3, Homo sapiens, UniProt P22607)

Compound	target	read-out	technique	concentration	remaining binding
C[C@@H](c1cccc(C#N)c1)n1cc(Cl)cc(C(N)=O)c1=N	FGFR3 G697C	cell-free assay	competition with immobilised ligand	1 µM	79%
C[C@@H]1CN(c2ccc3ncc(-c4ccc5[nH]nc(C6CC6)c5c4)n3n2)C[C@H](C)O1	FGFR3	binding	competition with immobilised ligand	0.5 µM	100%
CNC(=O)[C@@H]1CC[C@@H](n2c(-c3ccc4cnccc4c3)nc3ccc(C(=O)NCc4cccc(C(N)=O)c4)cc32)C1	FGFR3	binding	competition with immobilised ligand	1 µM	100%
O=C(NCC1CCOCC1)c1n[nH]cc1NC(=O)c1c(F)cccc1F	FGFR3 G697C	binding	competition with immobilised ligand	1 µM	100%
Nc1ncc2c(n1)-c1c([nH]c3ccc(C#CC4CC4)cc13)CCCC2	FGFR3 G697C	binding	competition with immobilised ligand	1 µM	100%
c1cncc(-c2cccc(Nc3nccc(NC4CCCCC4)n3)c2)c1	FGFR3 G697C	binding	competition with immobilised ligand	10 µM	51%
COc1cnc(Nc2cccc(S(N)(=O)=O)c2)nc1N1CCN(c2ccccc2)C(=O)C1	FGFR3	binding	competition with immobilised ligand	1 µM	100%
COc1ccc2c(c1)O[C@@H](c1ccc(OC)c(OC)c1)C[C@H]2NC(=O)C1(c2ccc3c(c2)OC(F)(F)O3)CC1	FGFR3	cell-free assay	competition with immobilised ligand	1 µM	89%
O=C(Nc1c[nH]nc1C(=O)NC1CCNCC1)c1cc(F)cc(F)c1	FGFR3 G697C	binding	competition with immobilised ligand	1 µM	100%
O=C(NCCCN1CCOCC1)c1ccc(Nc2ncc(Cl)c(-c3ccc(Cl)s3)n2)cc1	FGFR3	binding	competition with immobilised ligand	1 µM	41%
COc1ccnn2ncc(-c3ccnc(N(C)C)n3)c12	FGFR3	binding	–	1 µM	95%
CN(C)C(=O)Cn1cc(-c2nc([C@@](C)(c3ccc(-c4cnc(N)nc4)cc3)C3CC3)no2)cn1	FGFR3 G697C	cell-free assay	competition with immobilised ligand	1 µM	89%
C[C@H]1CCN(c2nccc(-c3cnn4ncccc34)n2)C1	FGFR3	binding	–	1 µM	100%
CCCCN(CCCC)C(=O)CN1C[C@@H](c2cc(OC)c3c(c2)OCO3)[C@H](C(=O)O)[C@H]1CC(C)(C)CCC	FGFR3	cell-free assay	competition with immobilised ligand	1 µM	88.5%
O=C(c1ccc(Nc2nccc(-c3cc4ccccc4s3)n2)cc1)N1CCC(N2CCCC2)CC1	FGFR3	binding	competition with immobilised ligand	1 µM	87%
N[C@@H]1CCN(c2nccc(-c3cnn4ncccc34)n2)C1	FGFR3 G697C	binding	–	1 µM	100%
CS(=O)(=O)c1cc(C2(NC(=O)c3cncc4c3cnn4-c3ccc(F)cc3)CC2)ccn1	FGFR3	cell-free assay	competition with immobilised ligand	1 µM	100%
CN1CCN(c2ccc(Nc3nccc(-c4cccc([N+](=O)[O-])c4)n3)cc2C(F)(F)F)CC1	FGFR3 G697C	binding	–	10 µM	63%

Compound	target	read-out	technique	concentration	remaining binding
CCN1CCN(Cc2ccc(C(=O)Nc3ccc(C)c(Oc4ccc5c(c4)CC(=O)N5)c3)cc2C(F)(F)F)CC1	FGFR3	binding	competition with immobilised ligand	1 µM	100%
O=C(c1ccc(Nc2ncc(Cl)c(-c3ccc(Cl)s3)n2)cc1)N1CCC(N2CCCC2)CC1	FGFR3	binding	competition with immobilised ligand	1 µM	19%
C[C@@H](c1ccc(-n2cnc3c(N)ncnc32)cc1)N1CCc2nn(C)c(Cc3ccccc3)c2C1=O	FGFR3 G697C	binding	competition with immobilised ligand	0.1 µM	96%
Cc1cnc(Nc2ccc(C(=O)N3CCC(N4CCCC4)CC3)cc2)nc1-c1cc2ccccc2s1	FGFR3	binding	competition with immobilised ligand	1 µM	23%
c1cnn2ncc(-c3ccnc(N4CCC45COC5)n3)c2c1	FGFR3 G697C	binding	–	1 µM	86%
N#Cc1ccccc1CSc1nnc2c(n1)[nH]c1ccccc12	FGFR3	binding	competition with immobilised ligand	10 µM	88%
COc1ncc2cc3ccccc3nc2c1C#N	FGFR3	cell-free assay	competition with immobilised ligand	5 µM	100%
C=CC(=O)N1CCC(C(=O)NCC(=O)N2CCN(c3nc(-c4cnc(N)nc4C(F)F)nc(N4CCOCC4)n3)CC2)CC1	FGFR3	binding	competition with immobilised ligand	1 µM	96%
COc1ccc2cc(OCC3(C(=O)O)CN(C(=O)c4ccc(F)cc4)C3)ccc2c1	FGFR3	cell-free assay	competition with immobilised ligand	1 µM	100%
COc1cnc(Nc2cccc(S(N)(=O)=O)c2)nc1N1CCN(c2ccccc2)CC1	FGFR3	binding	competition with immobilised ligand	1 µM	98%
CN(C)c1nccc(-c2cnn3ncccc23)n1	FGFR3 G697C	binding	–	1 µM	65%
CC(=O)N1CCC(c2ccc(C(=O)NC(=N)N)cc2C(F)(F)F)CC1	FGFR3 G697C	cell-free assay	competition with immobilised ligand	1 µM	98%
CN(c1nccc(-c2cnn3ncccc23)n1)C1CC1	FGFR3	binding	–	1 µM	98%
O=C(c1ccc(Nc2ncc(Cl)c(-c3cc4ccccc4s3)n2)cc1)N1CCC(N2CCCC2)CC1	FGFR3	binding	competition with immobilised ligand	1 µM	38%
CC1CCCN1c1nccc(-c2cnn3ncccc23)n1 (centres unmarked)	FGFR3	binding	–	1 µM	100%
O=C(NCCCN1CCOCC1)c1ccc(Nc2nccc(-c3cc4ccccc4s3)n2)cc1	FGFR3	binding	competition with immobilised ligand	1 µM	94%
O=C1NC(c2ccccn2)Sc2ccccc21 (centres unmarked)	FGFR3	cell-free assay	competition with immobilised ligand	1 µM	97%
